Experiments:
Format in all cases: functional
[1] = tested on: MCF7; experiment: Growth inhibition of human MCF7 cells at 10 uM by MTT assay; details: read-out: GI
[2] = tested on: MDA-MB-231; experiment: Growth inhibition of human MDA-MB-231 cells at 10 uM by MTT assay; details: read-out: GI
[3] = tested on: MDA-MB-468; experiment: Growth inhibition of human MDA-MB-468 cells at 10 uM by MTT assay; details: read-out: GI
[4] = Growth inhibition of human SKBR3 cells at 10 uM by MTT assay; details: SK-BR-3, read-out: GI
[5] = tested on: MDA-MB-231; experiment: Antitumor activity against human MDA-MB-231 cells xenografted in SCID mouse assessed as inhibition of tumor growth at 20 mg/kg, ip dosed once daily for 5 days per week for 28 days; details: MDA-MB-231, ip, in the assay text read “athymic nude mouse” for “SCID mouse”, route intraperitoneal, read-out: TGI
In short: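 Athymic nude female mice with subcutaneous MDA-MB-231 tumors (10 × 10⁶ cells; ~100 mm³ at randomization, n = 6/group) dosed ip once daily, 5 days/week for 28 days, in 40% β-cyclodextrin/ddH₂O; vehicle controls. %T/C computed as median tumor volume treated vs control at day 28 × 100. Body weight monitored.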

SMILES	inhibition of growth at 10 µM [1] [%]	inhibition of growth at 10 µM [2] [%]	inhibition of growth at 10 µM [3] [%]	inhibition of growth at 10 µM [4] [%]	inhibition in vivo at 20 mg/kg [5] [%]
CC1=C(/C=C/C(C)=C/C=C/C(C)=C\C(=O)NCc2ccc(O)cc2)C(C)(C)CC=C1c1cccnc1	≥ 40	≥ 40	≥ 40	≥ 40	–
COc1cccc(C2=CCC(C)(C)C(/C=C/C(C)=C/C=C/C(C)=C\C(=O)NCCc3ccc(O)cc3)=C2C)c1	≥ 40	≥ 40	≥ 40	≥ 40	–
CC1=C(/C=C/C(C)=C/C=C/C(C)=C/C(=O)Nc2ccc(F)cc2)C(C)(C)CCC1n1ccnc1 (stereo not drawn)	–	–	–	–	97
COc1cccc(C2=CCC(C)(C)C(/C=C/C(C)=C/C=C/C(C)=C\C(=O)NCc3ccc(O)cc3)=C2C)c1	≥ 40	≥ 40	≥ 40	≥ 40	–
